Here are results for five compounds from ChEMBL document CHEMBL1146316, “Novel antitumor agent family of 1H-benzo[c,d]indol-2-one with flexible basic side chains: synthesis and biological evaluation” (Bioorg Med Chem, 2007).

The structures appear in SMILES notation.

In experiment [1] the test system is P388. The experiment is described as follows: Cytotoxicity against mouse P388 cells by microculture tetrazolium-formazan method. It is filed as functional, cell-based. In outline:
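Murine P388 leukemia cells were assayed by the microculture tetrazolium–formazan method, and the IC50 was reported as the cytotoxicity value.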

The subject of experiment [2] is A549. In words: Cytotoxicity against human A549 cells by sulforhodamine B dye-staining method. It counts as functional, cell-based. The procedure, abridged:
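Human lung cancer A549 cells were stained with sulforhodamine B dye, and the IC50 was reported as the cytotoxicity value.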
(The SRB assay estimates cell density from bound dye.)

For `CN(C)CCN1C(=O)c2cccc3cccc1c23`, the values for the IC50 in experiment [1] and in experiment [2] were 79.4 µmol and 300 µmol, respectively.

`O=C1c2cccc3cccc(c23)N1CCNCCN1C(=O)c2cccc3cccc1c23`: the IC50 in experiment [1] was 13.8 µmol; in experiment [2], 29.5 µmol.

For the compound `CN(C)CCNCCN1C(=O)c2cccc3cccc1c23`, the IC50 in experiment [1] came to 1.69 µmol; in experiment [2], 0.489 µmol.

For `CN(C)CCCN1C(=O)c2cccc3cccc1c23`, the figures for the IC50 in experiment [1] and in experiment [2] were 7.76 µmol and 22.9 µmol, respectively.

Consider `O=C1c2ccc([N+](=O)[O-])c3cccc(c23)N1CCCl`, for which the IC50 in experiment [1] stood at 17.8 µmol; in experiment [2], 52.5 µmol.
